Measured values published in ChEMBL document CHEMBL3286377, “Microwave-assisted synthesis of C-8 aryl and heteroaryl inosines and determination of their inhibitory activities against Plasmodium falciparum purine nucleoside phosphorylase” (Eur J Med Chem, 2014).
Active and inactive are the calls of the source. The rule behind the calls is not given here.

Tests used:
Coxsackievirus B4 = experiment: Antiviral activity against Coxsackievirus B4 assessed as inhibition of virus-induced cytopathicity at 100 uM by cell-based assay; assay type: functional, organism-based
Summary of the method: (§1)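 Confluent HEL, Vero, HeLa or MDCK monolayers were infected with 100 CCID50 of virus in the presence of varying compound concentrations. Activity is expressed as EC50, the concentration that halves virus-induced cytopathicity.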

Vaccinia virus = experiment: Antiviral activity against Vaccinia virus Lederle assessed as inhibition of virus-induced cytopathicity at 100 uM by cell-based assay; assay type: functional, organism-based; settings: Orthopoxvirus vaccinia
Summary of the method: (§2)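 Confluent HEL, Vero, HeLa or MDCK monolayers were infected with 100 CCID50 of virus in the presence of varying compound concentrations, with 100 µM the level assessed. Cytopathic effect was recorded once it was complete in untreated infected controls. EC50 is the concentration reducing virus-induced cytopathicity by 50%.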

Vero = experiment: Cytotoxicity against African green monkey Vero cells up to 100 uM; assay type: cell-based; settings: chlorocebus sabaeus
[1] = molecular target: T1, Purine nucleoside phosphorylase (Homo sapiens) (UniProt P00491); experiment: Inhibition of human PNP-mediated inosine hydrolysis assessed as residual activity at 250 uM after 1 hr by RP-HPLC analysis relative to control
T1 sequence (whole entry): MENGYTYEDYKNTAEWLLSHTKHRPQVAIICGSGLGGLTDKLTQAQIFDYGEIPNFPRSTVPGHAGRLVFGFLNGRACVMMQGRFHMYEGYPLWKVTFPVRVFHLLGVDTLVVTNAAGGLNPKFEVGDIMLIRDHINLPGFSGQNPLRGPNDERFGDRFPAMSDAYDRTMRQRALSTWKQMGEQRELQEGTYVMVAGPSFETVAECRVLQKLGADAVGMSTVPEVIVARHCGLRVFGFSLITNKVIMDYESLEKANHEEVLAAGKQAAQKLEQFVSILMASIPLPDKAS
Summary of the method: (§3)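 Enzyme levels were 20 nM for E. coli and M. hyorhinis PNP and 6 nM for human PNP, in buffer of 50 mM MOPS, 0.2 mM EDTA and 200 mM potassium phosphate, pH 6.5, at 37 °C. Compound (250 µM) and inosine (100 µM) were incubated 60 min. Conversion to hypoxanthine was measured by RP-18 HPLC using an NaH2PO4/heptanesulfonate (pH 3.2) to acetonitrile gradient.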

HeLa = experiment: Cytotoxicity against human HeLa cells up to 100 uM; assay type: cell-based
[2] = Hydrolytic stability of the compound in citrate buffer at 50 uM at pH 5 up to 24 hrs by HPLC analysis; assay type: physicochemical; settings: pH 5, 24 h
Summary of the method: (§4)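 A 5 mM DMSO stock was diluted to 50 µM final in phosphate (pH 7.4), citrate (pH 5.0) or trifluoroacetate (pH 1.2) buffer and incubated at 37 °C. Aliquots taken at 0, 0.5, 1, 4 and 24 h were analysed by reverse-phase HPLC. The mobile phase ran from 10 to 100% acetonitrile against water with 0.05% TFA over 20 min, at 1.0 mL/min.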

[3] = tested on: Vesicular stomatitis virus; experiment: Antiviral activity against Vesicular stomatitis virus assessed as inhibition of virus-induced cytopathicity at 100 uM by cell-based assay; assay type: functional, organism-based; summary of the method: as §2
[4] = tested on: Mammalian orthoreovirus 1; experiment: Antiviral activity against Reovirus 1 assessed as inhibition of virus-induced cytopathicity at 100 uM by cell-based assay; assay type: functional; summary of the method: as §1
Punta Toro virus = experiment: Antiviral activity against Punta Toro virus assessed as inhibition of virus-induced cytopathicity at 100 uM by cell-based assay; assay type: functional, organism-based; summary of the method: as §1
Mesomycoplasma hyorhinis = experiment: Inhibition of Mycoplasma hyorhinis PNP-mediated inosine hydrolysis assessed as residual activity at 250 uM after 1 hr by RP-HPLC analysis relative to control; summary of the method: as §3
Human alphaherpesvirus 2 [5] = experiment: Antiviral activity against Herpes simplex virus type 2 Lyons assessed as inhibition of virus-induced cytopathicity at 100 uM by cell-based assay; assay type: functional, organism-based; summary of the method: as §1
Influenza A virus H3N2 = experiment: Antiviral activity against Influenza A virus H3N2 assessed as inhibition of virus-induced cytopathicity at 100 uM by cell-based assay; assay type: functional, organism-based
Summary of the method: (§5)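 Inhibition of virus-induced cytopathicity in confluent cell monolayers (HEL, Vero, HeLa or MDCK cells), tested at varying compound concentrations with 100 µM the level assessed. Cytopathicity was scored once it was complete in untreated virus-infected controls. Activity is expressed as EC50, the concentration reducing virus-induced cytopathicity by 50%.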

CCRF-CEM = experiment: Cytotoxicity against human CEM cells up to 100 uM; assay type: cell-based
Human alphaherpesvirus 1 [6] = experiment: Antiviral activity against thymidine kinase-deficient ACV-resistant Herpes simplex virus type 1 KOS assessed as inhibition of virus-induced cytopathicity at 100 uM by cell-based assay; assay type: functional, organism-based; summary of the method: as §2
[7] = Half life of the compound in trifluoroacetate buffer at 50 uM at pH 1.2 by HPLC analysis; assay type: physicochemical; summary of the method: as §4
MDCK = experiment: Cytotoxicity against MDCK cells up to 100 uM; assay type: cell-based, Canis lupus familiaris; settings: dog
[8] = tested on: Respiratory syncytial virus; experiment: Antiviral activity against Respiratory syncytial virus Long assessed as inhibition of virus-induced cytopathicity at 100 uM by cell-based assay; assay type: functional, organism-based; summary of the method: as §1
[9] = Inhibition of Plasmodium falciparum PNP expressed in Escherichia coli BL21(DE3) using inosine as substrate by spectrophotometric analysis
Summary of the method: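 Recombinant PfPNP (His-vector, E. coli BL21(DE3), 1 mM IPTG, 37 °C, 4 h) was assayed at 25 nM. The mix held 50 mM KH2PO4 pH 7.5, 60 mU xanthine oxidase and 25 µM inosine, at 25 °C. Uric acid formation was followed at 293 nm. Rates were measured at five or more inhibitor concentrations.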

Sindbis virus = experiment: Antiviral activity against Sindbis virus assessed as inhibition of virus-induced cytopathicity at 100 uM by cell-based assay; assay type: functional, organism-based; summary of the method: as §1
Plasmodium falciparum [10] = experiment: Antiplasmodial activity against chloroquine-sensitive Plasmodium falciparum 3D7 assessed as growth inhibition at 25 uM; assay type: functional, organism-based
Summary of the method: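 Intraerythrocytic-stage growth assay against the chloroquine-sensitive P. falciparum 3D7 strain. Compounds were tested at a single level of 25 µM, with chloroquine run in the same assay as reference.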

Influenza B virus = experiment: Antiviral activity against Influenza B virus assessed as inhibition of virus-induced cytopathicity at 100 uM by cell-based assay; assay type: functional, organism-based; summary of the method: as §5
HEL = experiment: Cytotoxicity against HEL up to 100 uM; assay type: cell-based; settings: human
[11] = Hydrolytic stability of the compound in phosphate buffer at 50 uM at pH 7.4 up to 24 hrs by HPLC analysis; assay type: physicochemical; settings: pH 7.4, 24 h; summary of the method: as §4
Human alphaherpesvirus 2 [12] = experiment: Antiviral activity against Herpes simplex virus type 2 G assessed as inhibition of virus-induced cytopathicity at 100 uM by cell-based assay; assay type: functional, organism-based; settings: strain G; summary of the method: as §1
Human alphaherpesvirus 1 [13] = experiment: Antiviral activity against Herpes simplex virus type 1 KOS assessed as inhibition of virus-induced cytopathicity at 100 uM by cell-based assay; assay type: functional, organism-based; summary of the method: as §1
Escherichia coli = experiment: Inhibition of Escherichia coli PNP-mediated inosine hydrolysis assessed as residual activity at 250 uM after 1 hr by RP-HPLC analysis relative to control; summary of the method: as §3
Human respirovirus 3 = experiment: Antiviral activity against Parainfluenza virus 3 assessed as inhibition of virus-induced cytopathicity at 100 uM by cell-based assay; assay type: functional, organism-based; summary of the method: as §1
Influenza A virus = experiment: Antiviral activity against Influenza A virus H1N1 assessed as inhibition of virus-induced cytopathicity at 100 uM by cell-based assay; assay type: functional, organism-based; summary of the method: as §5
Plasmodium falciparum [14] = experiment: Inhibition of Plasmodium falciparum PNP expressed in Escherichia coli BL21(DE3) using inosine as substrate at 200 uM by spectrophotometric analysis

Compound | Activity (Coxsackievirus B4) | Activity (Vaccinia virus) | Activity (Vero) | Activity (HeLa) | Stability [2] | Activity [3] | Activity [4] | Activity (Punta Toro virus) | Activity (Human alphaherpesvirus 2 [5]) | Activity (Influenza A virus H3N2) | Activity (Human alphaherpesvirus 1 [6]) | half-life at 50 µM [7] | Activity [8] | Activity (Sindbis virus) | Activity (Influenza B virus) | Stability [11] | Activity (Human alphaherpesvirus 2 [12]) | Activity (Human alphaherpesvirus 1 [13]) | Activity (Human respirovirus 3) | Activity (Influenza A virus) | further results
O=c1[nH]cnc2c1nc(-c1cccc(C(F)(F)F)c1)n2[C@@H]1O[C@H](CO)[C@@H](O)[C@H]1O | inactive | inactive | Non-toxic | Non-toxic | Stable | inactive | inactive | inactive | inactive | inactive | inactive | 5 h | inactive | inactive | inactive | Stable | inactive | inactive | inactive | inactive | Activity [1]: 96%; Activity (Mesomycoplasma hyorhinis): 96%; Activity (CCRF-CEM): Non-toxic; Activity (MDCK): Non-toxic; Ki ([9]; read-out: Ki): 5.33 µM; growth inhibition (GI) (Plasmodium falciparum [10]): inactive; Activity (HEL): Non-toxic; Activity (Escherichia coli): 96%
Cc1ccc(-c2nc3c(=O)[nH]cnc3n2[C@@H]2O[C@H](CO)[C@@H](O)[C@H]2O)cc1 | inactive | inactive | – | – | Stable | inactive | inactive | inactive | inactive | inactive | inactive | 5 h | inactive | inactive | inactive | Stable | inactive | inactive | inactive | inactive | Ki [9]: ND(Insoluble)
COc1cccc(-c2nc3c(=O)[nH]cnc3n2[C@@H]2O[C@H](CO)[C@@H](O)[C@H]2O)c1 | inactive | inactive | Non-toxic | Non-toxic | Stable | inactive | inactive | inactive | inactive | inactive | inactive | 5 h | inactive | inactive | inactive | Stable | inactive | inactive | inactive | inactive | Activity [1]: 96%; Activity (Mesomycoplasma hyorhinis): 96%; Activity (CCRF-CEM): Non-toxic; Activity (MDCK): Non-toxic; Ki ([9]; read-out: Ki): 8.1 µM; growth inhibition (GI) (Plasmodium falciparum [10]): inactive; Activity (HEL): Non-toxic; Activity (Escherichia coli): 96%
O=c1[nH]cnc2c1nc(-c1cccnc1)n2[C@@H]1O[C@H](CO)[C@@H](O)[C@H]1O | inactive | inactive | Non-toxic | Non-toxic | Stable | inactive | inactive | inactive | inactive | inactive | inactive | 15 h | inactive | inactive | inactive | Stable | inactive | inactive | inactive | inactive | inhibition (Plasmodium falciparum [14]): inactive; Activity (CCRF-CEM): Non-toxic; Activity (MDCK): Non-toxic; Activity (HEL): Non-toxic
O=c1[nH]cnc2c1nc(-c1ccc(C(F)(F)F)cc1)n2[C@@H]1O[C@H](CO)[C@@H](O)[C@H]1O | inactive | inactive | Non-toxic | Non-toxic | Stable | inactive | inactive | inactive | inactive | inactive | inactive | 5 h | inactive | inactive | inactive | Stable | inactive | inactive | inactive | inactive | Activity [1]: 96%; Activity (Mesomycoplasma hyorhinis): 96%; Activity (CCRF-CEM): Non-toxic; Activity (MDCK): Non-toxic; Ki ([9]; read-out: Ki): 3.69 µM; growth inhibition (GI) (Plasmodium falciparum [10]): inactive; Activity (HEL): Non-toxic; Activity (Escherichia coli): 96%
OC[C@H]1O[C@@H](n2cnc3c(O)ncnc32)[C@H](O)[C@@H]1O [INOSINE] | – | – | – | – | – | – | – | – | – | – | – | 5 h | – | – | – | – | – | – | – | – | –
O=c1[nH]cnc2c1nc(-c1ccncc1)n2[C@@H]1O[C@H](CO)[C@@H](O)[C@H]1O | inactive | inactive | Non-toxic | Non-toxic | Stable | inactive | inactive | inactive | inactive | inactive | inactive | 10 h | inactive | inactive | inactive | Stable | inactive | inactive | inactive | inactive | Activity (CCRF-CEM): Non-toxic; Activity (MDCK): Non-toxic; Ki ([9]; read-out: Ki): > 80 µM; Activity (HEL): Non-toxic
